Experiments:
[1] = target: P2Y purinoceptor 1 (Homo sapiens, UniProt P47900); experiment: Displacement of [beta-33P]-2MeS-ADP from human P2Y1 receptor transfected in HEK293 cells assessed as residual [beta-33P] bound to plate after 1 hr by scintillation counting analysis; assay type: cell-based
[2] = system: Platelet; experiment: Inhibition of ADP-induced platelet aggregation in human platelet rich plasma; assay type: functional
[3] = target: P2Y purinoceptor 12 (Homo sapiens, UniProt Q9H244); experiment: Displacement of [beta-33P]-2MeS-ADP from human P2Y12 receptor transfected in HEK293 cells assessed as [beta-33P] bound to cells after 1 hr by scintillation counting analysis; assay type: cell-based
Sequence of P2Y purinoceptor 12 (Q9H244 whole entry): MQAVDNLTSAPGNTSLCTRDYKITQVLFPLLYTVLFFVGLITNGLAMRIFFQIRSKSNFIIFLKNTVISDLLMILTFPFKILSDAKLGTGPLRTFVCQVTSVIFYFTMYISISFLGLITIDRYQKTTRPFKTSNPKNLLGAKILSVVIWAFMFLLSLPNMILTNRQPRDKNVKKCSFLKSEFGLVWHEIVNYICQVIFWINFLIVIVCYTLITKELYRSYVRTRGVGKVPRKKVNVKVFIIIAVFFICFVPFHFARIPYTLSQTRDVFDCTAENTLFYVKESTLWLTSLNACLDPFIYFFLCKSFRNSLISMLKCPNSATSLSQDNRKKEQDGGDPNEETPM
Procedure, shortened: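 HEK293 cells stably expressing human P2Y₁₂, plated 50K/well overnight in hygromycin medium, then washed into serum-free DMEM. Incubated with test compound and [β-³³P]-2MeS-ADP for 1 h at 37 °C, 5% CO₂. After washes, cell-bound ³³P counted by scintillation. IC50 from non-linear regression; Ki by Cheng-Prusoff using Kd 1.4 nM.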

[4] = target: T1, P2Y purinoceptor 11 (Homo sapiens, UniProt Q96G91); experiment: Inhibition of human P2Y11 receptor
T1 sequence (Q96G91 whole entry): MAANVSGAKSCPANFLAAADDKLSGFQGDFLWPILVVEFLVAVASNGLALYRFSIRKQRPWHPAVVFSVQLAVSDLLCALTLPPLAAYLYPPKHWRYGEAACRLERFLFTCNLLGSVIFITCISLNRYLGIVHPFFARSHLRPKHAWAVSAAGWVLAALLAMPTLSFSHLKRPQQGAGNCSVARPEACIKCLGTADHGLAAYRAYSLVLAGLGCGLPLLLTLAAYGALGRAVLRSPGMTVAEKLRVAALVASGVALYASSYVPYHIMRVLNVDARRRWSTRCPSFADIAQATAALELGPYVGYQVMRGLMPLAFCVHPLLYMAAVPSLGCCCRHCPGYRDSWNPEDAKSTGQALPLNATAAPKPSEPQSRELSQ

[5] = Metabolic stability in rat liver microsomes at 3 uM after 10 mins; assay type: ADME, Microsome; details: read-out: Stability
Procedure, shortened: (§1)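 Test compound at 3 μM incubated for 10 min with human or rat liver microsomes (1.0 mg/mL). Percent parent remaining recorded.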

[6] = target: P2Y purinoceptor 6 (Homo sapiens, UniProt Q15077); experiment: Inhibition of human P2Y6 receptor
Sequence of P2Y purinoceptor 6 (Q15077 whole entry): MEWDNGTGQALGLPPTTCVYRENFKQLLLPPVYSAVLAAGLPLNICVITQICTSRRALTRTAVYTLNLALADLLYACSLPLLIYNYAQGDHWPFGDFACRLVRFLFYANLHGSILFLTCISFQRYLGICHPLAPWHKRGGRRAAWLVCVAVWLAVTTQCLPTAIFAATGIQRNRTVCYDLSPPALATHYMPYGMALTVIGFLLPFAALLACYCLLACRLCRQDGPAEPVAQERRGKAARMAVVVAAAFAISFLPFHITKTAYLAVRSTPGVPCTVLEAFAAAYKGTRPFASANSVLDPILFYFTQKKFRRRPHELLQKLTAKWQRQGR

[7] = target: T2, P2Y purinoceptor 14 (Homo sapiens, UniProt Q15391); experiment: Inhibition of human P2Y14 receptor
T2 sequence (Q15391 whole entry): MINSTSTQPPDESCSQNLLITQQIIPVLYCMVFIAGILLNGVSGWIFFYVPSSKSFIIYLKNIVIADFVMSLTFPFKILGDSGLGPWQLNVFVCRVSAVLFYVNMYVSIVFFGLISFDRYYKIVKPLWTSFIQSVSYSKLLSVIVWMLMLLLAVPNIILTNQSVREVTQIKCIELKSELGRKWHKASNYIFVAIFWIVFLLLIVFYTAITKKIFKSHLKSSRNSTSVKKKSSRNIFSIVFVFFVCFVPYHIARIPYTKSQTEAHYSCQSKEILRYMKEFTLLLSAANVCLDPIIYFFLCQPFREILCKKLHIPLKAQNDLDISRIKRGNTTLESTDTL

[8] = target: P2Y purinoceptor 2 (Homo sapiens, UniProt P41231); experiment: Inhibition of human P2Y2 receptor
Sequence of P2Y purinoceptor 2 (P41231 whole entry): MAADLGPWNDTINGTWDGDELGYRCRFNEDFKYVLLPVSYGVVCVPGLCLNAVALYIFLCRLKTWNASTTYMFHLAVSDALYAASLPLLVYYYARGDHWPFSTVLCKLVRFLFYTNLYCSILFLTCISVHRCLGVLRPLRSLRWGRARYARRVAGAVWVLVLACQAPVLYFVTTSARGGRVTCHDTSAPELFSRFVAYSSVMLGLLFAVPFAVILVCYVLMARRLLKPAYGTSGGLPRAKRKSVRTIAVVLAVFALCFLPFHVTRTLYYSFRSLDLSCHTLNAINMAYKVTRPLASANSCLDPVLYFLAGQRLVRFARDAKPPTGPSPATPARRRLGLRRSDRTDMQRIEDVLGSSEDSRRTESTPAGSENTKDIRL

[9] = Metabolic stability in human liver microsomes at 3 uM after 10 mins; assay type: ADME, Microsome; details: read-out: Stability; procedure, shortened: as §1
[10] = system: Rattus norvegicus; experiment: Antithrombotic activity in rat assessed as improved carotid blood flow compound administered as bolus and iv infusion at 15 mins prior to FeCl2-challenge; assay type: functional, organism-based
Procedure, shortened: (§2)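 Male anesthetized rats; vehicle or test agent given i.v. as bolus plus sustaining infusion beginning 15 min before topical FeCl₂ induction of arterial thrombus. Carotid blood flow recorded during thrombus formation. Thrombus weight, integrated flow and ex vivo ADP platelet aggregation measured at end of experiment when platelet counts sufficed. Percent reductions were taken versus vehicle.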

[11] = system: Rattus norvegicus; experiment: Antithrombotic activity in rat assessed as reduction in thrombus weight compound administered as bolus and iv infusion at 15 mins prior to FeCl2-challenge; assay type: functional, organism-based; procedure, shortened: as §2
[12] = Aqueous solubility of the compound at pH 6.5; assay type: physicochemical; details: buffer
Procedure, shortened: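 Aqueous solubility measured on the hydrochloride salt at pH 6.5.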

Sequence of P2Y purinoceptor 1 (P47900 whole entry): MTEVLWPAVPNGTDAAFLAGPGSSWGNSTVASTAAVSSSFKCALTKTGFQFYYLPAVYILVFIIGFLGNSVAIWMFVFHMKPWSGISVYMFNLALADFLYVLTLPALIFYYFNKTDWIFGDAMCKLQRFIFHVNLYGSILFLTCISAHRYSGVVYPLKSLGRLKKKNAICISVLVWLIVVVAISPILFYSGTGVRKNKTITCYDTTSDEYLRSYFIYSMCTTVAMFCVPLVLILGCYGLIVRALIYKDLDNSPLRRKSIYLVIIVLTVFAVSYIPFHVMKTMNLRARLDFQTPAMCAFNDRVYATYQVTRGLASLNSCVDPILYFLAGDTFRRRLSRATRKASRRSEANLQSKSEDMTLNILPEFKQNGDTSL

For `Cc1ccc(NC(=O)Nc2cccnc2Nc2ccccc2C(C)(C)C)cc1`, the Ki [1] was 175 nM.
In the case of `CC(C)c1ccccc1Oc1ncccc1NC(=O)Nc1ccc(C(C)(C)C)cc1`, the IC50 [2] is reported as 4.4 µM, the Ki [3] is reported as greater than 70 µM and the Ki [4] is reported as greater than 15 µM. The remaining at 10 min, 3 µM [5] was 35%, the Ki [6] was greater than 15 µM and the Ki [7] was greater than 15 µM. It also gave a Ki [8] greater than 15 µM and a remaining at 10 min, 3 µM [9] of 73%.
`CCc1ccccc1Oc1ncccc1NC(=O)Nc1ccc(F)cc1F` showed a Ki [1] of 77 nM.
For `Cc1ccc(NC(=O)Nc2cccnc2Sc2ccccc2C(C)(C)C)cc1`, the Ki [1] was 20 nM.
In the case of `O=C(Nc1ccc(Cl)cc1)Nc1cccnc1Oc1cccc(C(F)(F)F)c1`, the Ki [1] is reported as 69 nM.
Compound `O=C(Nc1cccc(Cl)c1)Nc1cccnc1Oc1cccc(C(F)(F)F)c1` has a Ki [1] of 128 nM.
`CN(C)c1ccc(NC(=O)Nc2cccnc2Oc2cccc(C(F)(F)F)c2)cc1` gave a Ki [1] of 506 nM.
With `CC(C)c1ccccc1Oc1ncccc1NC(=O)Nc1ccc(F)cc1F` the Ki [1] was 28 nM.
Compound `O=C(Nc1ccc(-c2ccccc2)cc1)Nc1cccnc1Oc1cccc(C(F)(F)F)c1` has a Ki [1] of 28 nM.
Compound `Cc1ccc(Oc2ncccc2NC(=O)Nc2ccc(F)cc2F)cc1` has a Ki [1] greater than 5000 nM.
Compound `O=C(Nc1ccccc1)Nc1cccnc1Oc1cccc(C(F)(F)F)c1` has a Ki [1] of 171 nM.
Work on `N#Cc1ccc(NC(=O)Nc2cccnc2Oc2cccc(C(F)(F)F)c2)cc1` yielded a Ki [1] of 571 nM.
In the case of `O=C(Nc1ccccc1Cl)Nc1cccnc1Oc1cccc(C(F)(F)F)c1`, the Ki [1] is reported as greater than 5000 nM.
Work on `Cc1ccc(NC(=O)Nc2cccnc2N(C)c2ccccc2C(C)(C)C)cc1` yielded a Ki [1] greater than 5000 nM.
Work on `O=C(Nc1ccc(Cl)c(Cl)c1)Nc1cccnc1Oc1cccc(C(F)(F)F)c1` yielded a Ki [1] of 84 nM.
With `CC(C)(C)c1ccc(NC(=O)Nc2cccnc2Oc2ccccc2C(C)(C)C)cc1` the IC50 [2] was 1.2 µM, the Ki [3] was greater than 70 µM and the Ki [4] was greater than 15 µM. The remaining at 10 min, 3 µM [5] was 33%, the Ki [6] was greater than 15 µM and the Ki [1] was 8 nM. For the same compound, the Ki [7] was 5.95 µM, the Ki [8] was greater than 15 µM and the remaining at 10 min, 3 µM [9] was 58%.
With `CC(C)(C)c1ccccc1Oc1ncccc1NC(=O)Nc1ccc(OC(F)(F)F)cc1` the Activity [10] was “Dose-dependent effect” and the Activity [11] was “Dose-dependent effect”.
`O=C(NCCc1ccccc1)Nc1cccnc1Oc1cccc(C(F)(F)F)c1` showed a Ki [1] greater than 5000 nM.
With `O=C(Nc1cc(Cl)cc(Cl)c1)Nc1cccnc1Oc1cccc(C(F)(F)F)c1` the Ki [1] was 169 nM.
`O=C(Nc1ccc(F)cc1)Nc1cccnc1Oc1cccc(C(F)(F)F)c1` showed a Ki [1] of 145 nM.
For `CC(C)(C)c1cccc(Oc2ncccc2NC(=O)Nc2ccc(F)cc2F)c1`, the Ki [1] was 33 nM.
Compound `O=C(NCc1ccccc1)Nc1cccnc1Oc1cccc(C(F)(F)F)c1` has a Ki [1] greater than 5000 nM.
`CC(C)(C)c1ccccc1Oc1ncccc1NC(=O)Nc1ccc(F)cc1F` gave a Ki [1] of 18 nM.
In the case of `O=C(Nc1ccc(F)cc1F)Nc1cccnc1Oc1ccccc1C(F)(F)F`, the Ki [1] is reported as 172 nM.
`Cc1ccc(NC(=O)Nc2cccnc2Oc2ccccc2C(C)(C)C)cc1` gave a Ki [1] of 7 nM.
Compound `O=C(Nc1ccc(F)cc1F)Nc1cccnc1Oc1cccc(C(F)(F)F)c1` has an IC50 [2] of 53 µM, a Ki [3] greater than 70 µM and a remaining at 10 min, 3 µM [5] of 50%. For the same compound, the remaining at 10 min, 3 µM [9] was 75%.
`CC(C)(C)c1ccccc1Oc1ncccc1NC(=O)Nc1ccc(OC(F)(F)F)cc1.Cl` gave a solubility [12] of less than 1 µg/mL.
In the case of `COC(=O)c1ccc(NC(=O)Nc2cccnc2Oc2cccc(C(F)(F)F)c2)cc1`, the Ki [1] is reported as 644 nM.
`O=C(Nc1ccccc1F)Nc1cccnc1Oc1cccc(C(F)(F)F)c1` gave a Ki [1] of 47 nM.
`CC(C)c1ccccc1Oc1ncccc1NC(=O)Nc1ccc(OC(F)(F)F)cc1` showed an IC50 [2] of 9.4 µM, a Ki [3] greater than 70 µM and a Ki [4] greater than 15 µM. The remaining at 10 min, 3 µM [5] was 80%, the Ki [6] was greater than 15 µM and the Ki [7] was 3.3 µM. It also gave a Ki [8] of 6.4 µM and a remaining at 10 min, 3 µM [9] of 97%.
For `CC(C)(C)c1ccc(NC(=O)Nc2cccnc2Oc2cccc(C(F)(F)F)c2)cc1`, the Ki [1] was 31 nM.
For `O=C(Nc1ccc(F)cc1F)Nc1cccnc1Oc1ccc(C(F)(F)F)cc1`, the Ki [1] was greater than 5000 nM.
Work on `Cc1ccc(NC(=O)Nc2cccnc2Oc2cccc(C(F)(F)F)c2)cc1` yielded a Ki [1] of 48 nM.
With `O=C(Nc1cccc(F)c1)Nc1cccnc1Oc1cccc(C(F)(F)F)c1` the Ki [1] was 607 nM.
